RGS16-Gao HTS: regulators of human RGS16-Galphao interaction | binding response (% of control), % at 10 µM | O15492+P09471 | 220,000 compounds, 0.38% hits | bead-based flow cytometry RGS16-Galphao binding, fluorescence; actives lie on both sides;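 further: Galphao activated by GDP with aluminum fluoride before binding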
Target sequence (O15492 whole entry, looked up): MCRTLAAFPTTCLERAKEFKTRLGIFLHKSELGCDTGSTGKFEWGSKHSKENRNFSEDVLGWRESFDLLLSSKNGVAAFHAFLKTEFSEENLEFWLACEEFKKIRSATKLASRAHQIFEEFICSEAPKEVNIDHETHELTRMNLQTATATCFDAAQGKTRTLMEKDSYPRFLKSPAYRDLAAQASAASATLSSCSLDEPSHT
Target sequence (P09471 whole entry, looked up): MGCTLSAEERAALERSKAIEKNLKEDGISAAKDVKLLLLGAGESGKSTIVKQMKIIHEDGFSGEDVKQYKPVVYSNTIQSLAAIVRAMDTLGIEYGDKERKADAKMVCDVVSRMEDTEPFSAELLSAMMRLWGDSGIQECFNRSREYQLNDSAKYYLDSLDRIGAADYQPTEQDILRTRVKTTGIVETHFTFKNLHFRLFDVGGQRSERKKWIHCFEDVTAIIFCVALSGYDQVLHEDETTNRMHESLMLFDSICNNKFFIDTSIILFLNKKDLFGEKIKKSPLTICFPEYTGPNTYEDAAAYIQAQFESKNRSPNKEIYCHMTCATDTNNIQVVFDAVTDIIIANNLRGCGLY
RGS4-Gao reg: human RGS4-Galphao interaction regulation; P09471; Multiplexed bead flow cytometry, RGS4-Galphao binding; actives lie on both sides; binding response (% of control), % at 10 µM; 220,000 compounds, 0.33% hits; in the data active means binding response below about 49% or above about 150%; inactive means in between;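 further: fluorescent Galphao activated with aluminum fluoride binding bead-coupled RGS4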
Target sequence (P09471 whole entry, looked up): as above
RGS7-Gao reg: modulates binding of RGS7 to human Galphao; P09471; Multiplexed bead flow cytometry; actives lie on both sides; binding response (% of control), % at 10 µM; 220,000 compounds, 0.35% hits; AID 1439; in the data active means binding response below about 49% or above about 150%; inconclusive means no clear call, values can overlap the other calls; inactive means in between;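 further: fluorescent Galphao held in activated GDP-AlF4 state binding bead-coupled RGS7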
RGS8-Gao: human RGS8-Galphao interaction regulation; P09471; multiplexed bead flow cytometry, RGS8-Galphao binding; actives lie on both sides; response (percent of control binding), % at 10 µM; 220,000 compounds, 0.34% hits; AID 1423; in the data active means response below about 60% or above about 140%; inactive means in between;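 further: Galphao activated as the GDP aluminium fluoride complex binding bead-coupled RGS8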
Biofilm kill mix: mixture kills Candida albicans biofilm cells | 120,000 compounds, 0.02% hits | AID 1242 | inhibition, % at 7.6 µM | C. albicans biofilm persisters + clotrimazole, fluorescence viability; primary screen in compound mixtures of four per well;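 further: compounds exposed to preformed 24 h biofilms for 48 h; 0% = untreated biofilm control and 100% = clotrimazole plus chlorhexidine kill blank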
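System: C. albicans CAF4-2 wild-type biofilms; Medium: RPMI/MOPS medium, pH 7.0; Reagent: Clotrimazole, 50 µg/mL; Times: biofilm formation 24 h, compound exposure 48 h, 37 °C; Detection: 2-h Alamar Blue fluorescence, 535/590 nm excitation/emission; Evaluation: percent inhibition of biofilm viability.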
RGS-Gao: regulators of human RGS4-Galphao interaction | shares compounds with RGS16-Gao HTS | multiplexed bead flow cytometry, RGS–Galpha-o binding | RGS4–Galpha-o binding response, % at 10 µM | 1,600 compounds, 99% hits;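 further: fluorescently labeled Galpha-o bound to GDP with aluminium fluoride binding biotinylated RGS beads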
Avidin counter: biotin-avidin bead binding disruption counter-screen; inhibition, % at 10 µM; shares compounds with RGS16-Gao HTS; 1,700 tested, under 10 active; streptavidin beads, fluorescein-biotin binding, flow cytometry; AID 1783;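 active means inhibition above 50%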;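 further: median green fluorescence of gated singlet beads compared with DMSO control wells; 0% = DMSO wells and 100% = complete loss of bead fluorescence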
RGS8-Gao confirm: confirmation of regulators of human RGS8-Galphao interaction; 1,700 compounds, 3% hits; binding response (% of control), % at 10 µM; shares compounds with RGS16-Gao HTS; bead-based flow cytometry RGS8-Galphao binding, fluorescence; actives lie on both sides; in the data active means binding response below about 72% or above about 130%; inactive means in between;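 further: Galphao activated as GDP AlF4 complex before binding bead RGS8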
RGS7-Gao confirm: confirmation of regulators of human RGS7-Galphao interaction. shares compounds with RGS16-Gao HTS. bead-based flow cytometry RGS7-Galphao binding; actives lie on both sides. response (percent of control binding), % at 10 µM. 1,700 compounds, 7.8% hits; in the data active means response below about 75% or above about 130%; inactive means in between;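 further: fluorescent Galphao activated with GDP and aluminum fluoride binding bead-coupled RGS7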
RGS16-Gao conf: confirmation of regulators of human RGS16-Galphao interaction. shares compounds with RGS16-Gao HTS. bead-based flow cytometry, RGS16-Galphao binding; actives lie on both sides. response (% of control binding), % at 10 µM. 1,700 compounds, 4% hits; in the data active means response below about 74% or above about 130%; inactive means in between;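 further: Galphao activated as the GDP aluminium fluoride complex binding bead-coupled RGS16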
RGS4-Gao confirm: confirmation of regulators of human RGS4-Galphao interaction | RGS4-Galphao binding, multiplexed bead flow cytometry; actives lie on both sides | 1,700 compounds, 4% hits | shares compounds with RGS16-Gao HTS | AID 1840 | binding response (% of control), % at 10 µM; in the data active means binding response below about 74% or above about 130%; inactive means in between
RGS19-Gao conf: RGS19-Galphao interaction regulation, single point confirmation. shares compounds with RGS16-Gao HTS. bead-based flow cytometry RGS19-Galphao binding; actives lie on both sides. response (percent of control binding), % at 10 µM. 1,700 compounds, 5% hits. AID 1841; in the data active means response below about 50% or above about 160%; inactive means in between;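 further: 100% = no compound control and 0% = blank background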
* = called active by the depositor; ? = inconclusive; · = no result given; [ ] = another dose, or the depositor's remark. The list is not random: actives were taken first. Their share in the collection is about 0.74%. Unless noted, how the calls were made is not given here.

SMILES | RGS16-Gao HTS | RGS4-Gao reg | RGS7-Gao reg | RGS8-Gao | Biofilm kill mix | RGS-Gao | Avidin counter | RGS8-Gao confirm | RGS7-Gao confirm | RGS16-Gao conf | RGS4-Gao confirm | RGS19-Gao conf
COc1ccccc1NC(=O)Cc1cccs1 | 101 | 99 | 99 | 99 | · | · | · | · | · | · | · | ·
COc1ccc(OC)c2c1C(=O)C(Cl)=C(Cl)C2=O | -14* | 58 | ? | 45* | 28 | 58* | · | · | · | · | · | ·
CCc1nnc(NC(=O)c2cc(S(=O)(=O)N3CCN(c4ccccc4)CC3)ccc2Cl)s1 | 101 | 104 | 100 | 101 | · | · | · | · | · | · | · | ·
O=C(CCN1C(=O)/C(=C/c2ccccc2Cl)SC1=S)NC1=NCCS1 | 307 | 127 | 122 | 157*[activator] | 20 | 127* | 2 | 105 | 98 | 101 | 98 | 95
C=C(C)c1cccc(C(C)(C)NC(=O)N2CCCCC2CC)c1 (stereo unspecified) | 404 | 142 | 124 | 172*[activator] | · | 142* | · | · | · | · | · | ·
Cc1ccc(-c2nn[nH]n2)o1 | 105 | 123 | 151*[activator] | 102 | · | 123* | 2 | 103 | 101 | 103 | 101 | 92
O=C(CNS(=O)(=O)c1c(Cl)cccc1Cl)OCC(=O)N1CCN(c2ccccc2)CC1 | 112 | 101 | 99 | 104 | 18 | · | · | · | · | · | · | ·
Cc1ccc(C2CC(c3ccccc3)=NN2C(=S)Nc2ccccc2)o1 (stereo unspecified) | -20* | -31* | -7.6* | 11* | · | · | 1 | 94 | 100 | 98 | 98 | 97
COc1ccc(OC)c(C2=NOC(C(=O)Nc3ccccc3SC)C2)c1 (stereo unspecified) | 96 | 91 | 98 | 95 | · | · | · | · | · | · | · | ·
O=C(O)CCc1cc(I)c(Oc2ccc(O)c(I)c2)c(I)c1 | 97 | 101 | ? | 100 | 11 | · | · | · | · | · | · | ·
CC(=O)C1=C(O)C(=O)N(Cc2ccccc2)C1c1cccs1 (stereo unspecified) | 106 | 119 | 202*[activator] | 101 | · | 119* | -1 | 99 | 94 | 99 | 99 | 100
O=[N+]([O-])c1cc2c(cc1/C=N/n1c(-c3ccccc3)n[nH]c1=S)OCO2 | 102 | 102 | 106 | 97 | · | · | · | · | · | · | · | ·
CCN(CC(=O)Nc1ccc2c(c1)OCCO2)c1ccc(S(=O)(=O)N2CCOCC2)cn1 | -83* | 80 | 84 | 90 | · | 80* | 1 | 102 | 103 | 99 | 102 | 112
Cc1oc2ccc(O)c(CN(C)C)c2c1C(=O)c1ccccc1 | 275 | 123 | 122 | 153*[activator] | 18 | 123* | 1 | 100 | 100 | 98 | 97 | 108
COc1cccc(N/C=C/C(=O)c2ccc(Cl)cc2)c1 | 66 | 89 | 95 | 82 | 6 | · | · | · | · | · | · | ·
O=S(=O)(Cc1ccc(Cl)cc1)c1ccccc1-c1nnc(-c2ccc(Cl)cc2)o1 | 99 | 98 | 95 | 97 | · | · | · | · | · | · | · | ·
Cn1c(N2CCCC2)nc2c1c(=O)n(Cc1ccc(Cl)cc1)c(=O)n2C | · | · | · | · | · | · | 2 | 100 | 98 | 101 | 103 | 99
O=C(O)CSCC(=O)Nc1ccc(Br)c(C(F)(F)F)c1 | -12* | -38* | ? | 32* | 19 | · | -1 | 93 | 90 | 88 | 88 | 93
Cc1[nH]n(-c2ccccc2)c(=S)c1C=Nc1cccc([N+](=O)[O-])c1 | 19* | 95 | 107 | 69 | · | 95* | 0 | 54* | 84 | 5.9* | 86 | 9.1*
CCCSc1nnc2c(n1)OC(c1cccn1C)N(C(C)=O)c1ccccc1-2 (stereo unspecified) | 108 | 104 | 103 | 105 | · | · | · | · | · | · | · | ·
O=C(CN1C(=O)NC2(CCCC2)C1=O)NCCC1=CCCCC1 | 27 | 37* | 29* | 31* | · | · | -1 | 101 | 98 | 101 | 99 | 98
O=c1[nH]c(SCc2ccccc2)nc2[nH]ncc12 | 98 | 97 | 101 | 99 | 13 | · | · | · | · | · | · | ·
COc1ccc(Cc2nc(-c3ccc(Cl)cc3)no2)cc1 | 103 | 102 | 99 | 102 | · | · | · | · | · | · | · | ·
CCO[C@@H]1OC(C(=O)NC2CC2)=C[C@H](C2CC2)[C@H]1CCCO | 102 | 99 | ? | 97 | 18 | · | · | · | · | · | · | ·
NC(N)=NC(N)=Nc1ccc2ccccc2c1 | 100 | 101 | 99 | 95 | 9 | · | · | · | · | · | · | ·
SMILES | RGS16-Gao HTS | RGS4-Gao reg | RGS7-Gao reg | RGS8-Gao | Biofilm kill mix | RGS-Gao | Avidin counter | RGS8-Gao confirm | RGS7-Gao confirm | RGS16-Gao conf | RGS4-Gao confirm | RGS19-Gao conf
CCOC(=O)C1=C(C)N=C2SC(CC)C(=O)N2C1c1cccc(F)c1 (stereo unspecified) | · | · | · | · | · | · | -2 | 98 | 93 | 99 | 99 | 98
CC(C)Oc1ccc(C(CC(=O)O)NC(=O)c2cccs2)cc1 (stereo unspecified) | · | · | · | · | · | · | 2 | 94 | 81 | 88 | 86 | 90
COc1ccc2nc(N/C(N)=N/C(=S)Nc3c(C)cccc3C)nc(C)c2c1 | 203*[activator] | 113 | 118 | 119 | -7 | 113* | 1 | 99 | 99 | 103 | 99 | 88
COC(=O)c1nnn(-c2nc(N3CCOCC3)nc(N3CCOCC3)n2)c1C | 99 | 98 | 99 | 100 | 8 | · | · | · | · | · | · | ·
COc1ccc2c(c1OC)C(=O)OC2Nc1ncc(Br)cc1Br (stereo unspecified) | 188*[activator] | 124 | 112 | 125 | · | 124* | 0 | 100 | 102 | 100 | 100 | 100
C/C(=N\N(Cc1ccccc1)c1ccccc1)c1cccnc1 | 103 | 100 | 98 | 101 | 11 | · | · | · | · | · | · | ·
CC(C)C[C@H](NC(=O)c1nc[nH]c1C(=O)N(C)Cc1ccccc1)C(=O)OC(C)(C)C | 103 | 100 | 103 | 101 | 16 | · | · | · | · | · | · | ·
CCCCn1c2ccc(F)cc2c2nnc(NN)nc21 | 111 | 102 | 103 | 102 | 14 | · | · | · | · | · | · | ·
CCC1CCC(c2nnc(-c3ccc(Br)cc3)o2)CC1 (stereo unspecified) | 13* | 89 | 86 | 72 | 17 | 89* | 0 | 99 | 102 | 99 | 100 | 91

Bioassay records (PubChem)
